An excerpt weighted towards active compounds, which were near 2% of everything screened.
eIF4H inh = inhibitors of RNA binding by human eIF4H | Q15056 | eIF4H fluorescence polarization binding assay | inhibition, % at 35 µM | 0.94% of 290,000 active;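 further: calls also rest on retests at 20 µM and on dose response follow-up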
PABP FP inh = PABP-poly(A) binding inhibition | inhibition, % at 35 µM | PABP-poly(A) RNA binding, fluorescence polarization | 1% of 290,000 active | P11940;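 further: calls also rest on retests at 20 µM and on dose response follow-up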
PABP1 MLLE inh = inhibitors of microRNA-mediated deadenylation, human PABP1 MLLE binding; inhibition, % at 20 µM; 0.36% of 360,000 active; P11940; GST-MLLE / FITC-PAM2 fluorescence polarization; in the data active means inhibition above about 35%, passing the limit was not always enough;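 further: plate controls were DMSO wells with GST-MLLE for no effect and wells lacking GST-MLLE protein for full effect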
HCV NS3 hel inh = inhibitors of Hepatitis C virus NS3 helicase | AID 1800 | 0.56% of 290,000 active | NS3 helicase DNA unwinding, Cy5 molecular beacon fluorescence | inhibition, % at 10.9 µM;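 active means inhibition above the mean of all tested compounds plus 3 SD, set per campaign, cut at about 35% in these data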;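 further: 0% = DMSO wells and 100% = thioflavine S control wells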
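assay system = NS3 helicase fragment of HCV | buffer or medium = MOPS pH 6.5, MgCl2, DTT, Tween20, BSA | timing = 60 min unwinding reaction at 25 °C after ATP addition | signal = Cy5 beacon fluorescence read at start and 1 h | read-out basis = % inhibition of unwinding | control set = low DMSO, high thioflavine S at 110 µM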
FID counter = displaces DNA intercalator in HCV helicase counter-screen. inhibition, % at 7.9 µM. DNA fluorescent intercalator displacement, fluorescence. 0.17% of 290,000 active. AID 1845; in the data active means inhibition above about 37%;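 further: 0% = vehicle and 100% = reference compound; higher means more ethidium bromide displaced from hairpin DNA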
core dimer inh = blocks dimerization of HCV core protein | TR-FRET GST/Flag-core106 dimerization, 1536-well | inhibition, % at 5 µM | 0.33% of 300,000 active;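 active means inhibition above the mean of all tested compounds plus 3 SD, set per screening campaign, cut at about 45% in these data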
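Assay system: tagged HCV core106 pair (GST and Flag); medium: KF-containing HEPES buffer, pH 7.45, DTT, CHAPS, BSA; also added: Eu donor and XL665 acceptor anti-tag antibodies; dosing: 5 µM single dose; timing: compound-protein-antibody incubation 4 h at 22.5 °C; signal: TR-FRET 671 and 617 nm emission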
Numbers without * were called inactive; ? = inconclusive; . = not tested or not shown; + = active, no number; ! = repeats disagree. Unless noted, how the calls were made is not given here.

SMILES	eIF4H inh	PABP FP inh	PABP1 MLLE inh	HCV NS3 hel inh	FID counter	core dimer inh
N#Cc1c(NC(=O)CN2CCN(S(=O)(=O)c3ccc4c(c3)OCCO4)CC2)sc2c1CCC2	13.2	11.6	-21.1	1.8	-1.3	70.8*
Cc1cc(C)nc(N/N=C/c2ccccc2OCc2ccccc2)n1	82.5	+	-6.6	-16.3	-12.8	1.2
Cc1ccc2c(c1)sc(C)[n+]2CCCS(=O)(=O)[O-]	1.4	31.8	47.6*	5.9	-46.6	5.9
Cc1onc(-c2ccccc2)c1C(=O)N1CCN(C/C=C/c2ccccc2)CC1	27.5*	71.1*	11.0	-8.2	-17.6	0.4
O=C1/C(=C/C=C/c2ccccc2)Oc2c1ccc(O)c2CN1CCN(CCO)CC1	?	?	-14.3	-62.4	0.8	-4.9
Oc1ccc(N=Nc2ccccc2)o1	8.9	-1.2	33.2	0.1	-5.6	4.9
O=c1c2cccc3c(N4CCOCC4)ccc(c32)c2nc3ccccc3n12	122.4	122.4*	.	.	.	.
COC/C=C/C1=CC2=CC(=O)C(C)(OC(=O)c3ccco3)C(=O)C2=CO1 (centres undefined)	?	?	.	.	.	50.8*
Cc1nnc2ccc(-c3ccc(NC(=O)Cc4cccs4)cc3)nn12	18.1	-11.1	-16.9	-5.2	-15.2	55.7*
COc1ccc(NC(=O)c2cc(-c3cc(C)cc(F)c3)n[nH]2)cc1OC	.	.	-6.4	.	.	.
CCCCN(CC)CCCNC(=O)c1cc2cc3ccc(OC)cc3nc2o1	-8.3	-6.3	-14.9	-10.4	22.5	-4.6
Brc1ccc(Nc2nc3ccccc3n3nnnc23)cc1	79.1*	87.0*	.	-9.3	-0.1	18.8
COC/C=C/C1=CC2=CC(=O)C(C)(O)C(=O)C2=CO1 (centres undefined)	.	.	.	.	.	57.6*
COc1ccc(OC)c(S(=O)(=O)N2CCN(c3ccccn3)CC2)c1	10.7	2.4	2.6	7.1	-15.0	-6.4
O=C(CSc1ccccc1)N(c1ccc(Br)cc1)c1nccs1	-0.7	1.9	6.3	-21.6	-12.3	-0.2
O=C(Nc1ccc(F)cc1)Nc1ccc([N+](=O)[O-])cn1	3.0*	75.0*	8.2	19.0	5.2	-1.9
CCOC(=O)c1c(-c2ccccc2)oc2ccc(OCC(O)CNCCN(C)C)cc12 (centres undefined)	-6.3	11.5	-3.4	-80.3	51.1*	1.4
CC1(C(=O)NCc2ccc3c(c2)OCO3)CCN1C(=O)C1(c2ccc(Cl)cc2)CC1 (centres undefined)	.	.	5.1	.	.	.
CCOc1ccc(NS(=O)(=O)c2ccc(C(=O)N3CCC3)cc2)cc1	4.8	16.1	-10.0	-8.3	-8.3	-9.1
O=C(CN1CCN(c2ccccn2)CC1)Nc1ccc(Oc2ccccc2)cc1	+	52.4	4.0	-5.7	-3.0	4.2
Cc1cc2cc(CNC(=O)c3ccc(Br)o3)ccc2n1C	31.1	49.9	62.3*	.	.	-0.8
COc1ccc(C)cc1NC(=O)CCNC(=O)Cn1ccc2ccccc2c1=O	-12.6	-4.6	-7.7	4.1	-21.1	1.1
O=C(Nc1ccc(C2=NCCN2)cc1)c1ccc(Cl)c(C(=O)Nc2ccc(C3=NCCN3)cc2)c1	14.2	36.2	.	-63.6	48.9*	23.3
N#Cc1ccsc1NC(=O)COC(=O)CCCSc1nc2ccccc2s1	101.7*	121.9*	-17.6	23.2	-17.4	44.7
CC(OC(=O)c1ccc(NC(=O)CC#N)cc1)C(=O)Nc1nc(-c2ccccc2)cs1 (centres undefined)	.	.	-8.2	.	.	20.6
SMILES	eIF4H inh	PABP FP inh	PABP1 MLLE inh	HCV NS3 hel inh	FID counter	core dimer inh
O=c1c2c3c(sc2n2c(=S)[nH]nc2n1Cc1ccccc1)CN(Cc1ccccc1)CC3	.	.	.	-4.0	1.1	.
CC1(C(=O)NS(=O)(=O)c2ccc(F)cc2F)CCN1C(=O)c1ccccc1 (centres undefined)	.	.	-1.1	.	.	.
Cn1c(=O)oc2cc(S(=O)(=O)NCc3ccncc3)ccc21	71.5*	67.4*	3.9	9.1	0.1	-8.5
Cc1ccc(NC(=S)NCCN(C2CCCCC2)C2CCCC2)cc1C	+	51.1*	2.1	-35.0	31.7	-1.9
COc1cc(CC2COC(c3ccc(O)c(OC)c3)C2COC(C)=O)ccc1O (centres undefined)	90.4*	55.4*	0.9	.	.	18.8
COc1cc(C(=O)N/N=C/c2ccc3c(c2)c2ccccc2n3C)ccc1O	8.6	-1.0	5.5	21.8	-24.6	.
CCc1ccc(C(=O)OCC(=O)N(CCOC)c2c(N)n(Cc3ccccc3)c(=O)[nH]c2=O)cc1	.	.	-1.8	.	.	0.8
CCOC(=O)[C@H]1[C@H]2COc3ccc(Br)cc3[C@H]2N2C(=O)CN(Cc3ccc(C)cc3)C(=O)[C@@]12C	.	.	46.8*	.	.	.
COc1ccc(C2CC(c3c(O)cc(C)oc3=O)=NCCS2)c(OC)c1 (centres undefined)	73.8*	76.5*	-29.9	31.1	-12.3	4.6
CCOC(=O)Cn1c(=NC(=O)c2cc(-c3cccs3)nc3ccccc23)sc2cc(S(N)(=O)=O)ccc21	-4.7	-9.5	-68.4	1.9	-1.5	-10.2
CCN(CC(=O)Nc1c(F)cccc1F)C(=O)CNC(=O)c1ccc2c(c1)OCO2	42.0	58.4*	6.0	-5.0	-3.5	-5.7
CC(C)n1c(=S)[nH]c2scc(-c3cccs3)c2c1=O	50.5	?	2.5	24.8	-12.3	65.1*
Cc1ccc(NC(=O)CSc2nc(-c3ccco3)nc3cc(=O)[nH]n23)c(Cl)c1	85.7*	56.4*	-4.1	-2.1	-45.1	4.1
COc1cccc(N2CCN(CC(=O)NC(=O)NCc3ccco3)CC2)c1	88.3	+	-16.0	6.8	-9.0	38.9
COc1ccc(Cl)cc1-c1cc(C(=O)Nc2ccc(C(C)(C)C)cc2)[nH]n1	.	.	10.3	.	.	.
Cc1[nH]nc2c1C(c1ccc(F)cc1)C(C#N)=C(N)O2 (centres undefined)	1.6	-6.1	6.8	2.6	-1.9	-10.2
CC(C)CC(N)c1cn([C@@H](CCC(=O)O)C(=O)N2CCNCC2)nn1 (some centres undefined)	-12.7	0.3	3.6	2.5	0.8	-16.9
Cc1ccc(N2CC(C(=O)NCCC3=CCCCC3)CC2=O)cc1 (centres undefined)	.	.	-8.4	.	.	-0.9
C=CCN1C(=O)/C(=C2/Sc3ccccc3N2CCCS(=O)(=O)O)SC1=S	11.9	35.9	41.4*	27.5	-3.7	1.7
Cc1ccc(C2C(C#N)=C(N)SC(N)=C2C#N)o1	?	?	.	10.9	-1.5	46.5*
CC1(C(=O)NS(=O)(=O)c2cccc(Cl)c2)CCN1C(=O)C1CCCCC1 (centres undefined)	.	.	-5.0	.	.	.
O=C(O)CCC(=O)Nc1ccc2c(c1)Cc1cc(NC(=O)CCC(=O)O)ccc1-2	58.6*	12.2	7.3	21.5	-2.5	-18.3
O=C(/C=C/[C@H]1O[C@@H](n2ccc(=O)[nH]c2=O)[C@H](O)[C@@H]1O)NCc1cccs1	.	.	-7.5	.	.	.
Cc1nnc(SCC2=C(C(=O)O)N3C(=O)C(NC(=O)COc4ccc(F)cc4)C3SC2)s1 (centres undefined)	.	.	23.9	.	.	.
CCCCOC(=O)Nc1ccc(S(=O)(=O)Nc2ccc([N+](=O)[O-])cc2)cc1	89.8	1.3*	-2.6	-2.6	11.9	6.0
